Assay results from ChEMBL document CHEMBL1131066, “2-Substituted aminopyrido[2,3-d]pyrimidin-7(8H)-ones. structure-activity relationships against selected tyrosine kinases and in vitro and in vivo anticancer activity” (J Med Chem, 1998).

Assays:
MCF7 [1] = test: Weight change of MCF-7 tumor cells in mice at 12 mg/kg peroral dose, days 1-15 administration; assay type: functional, organism-based; parameters: dose 12 mg/kg
How it was run: (§1)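 Tumor-bearing nude mice (NCr nu/nu, 18–22 g, 6–8 per group) were implanted in the right axilla with tumor fragments on day 0 and dosed by average cage weight. Vehicle was 50 mM sodium lactate pH 4.0, or 0.5% methyl cellulose suspension; cisplatin was given in saline. Host body weight change is given as the maximum treatment-related weight loss.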

C6 [2] = test: Net reduction in tumor burden between first and last treatments of C6 glioma cell tumors in mice at 10 mg/kg peroral dose, days 1-15 administration; assay type: functional; conditions: route oral
How it was run: (§2)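 NCr nu/nu nude mice (18–22 g, 6–8 per group, randomized) had tumor fragments, kept by serial passage in nude mice, implanted in the right axilla on day 0. Mice were dosed by average cage weight on the listed days, over a range from toxic to ineffective doses. Vehicle was 50 mM sodium lactate pH 4.0 or 0.5% methyl cellulose suspension. Net log cell kill was taken between first and last treatments.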

COLO 205 [3] = test: Difference in days for treated (T) and control (C) COLO 205 cell tumors to reach 750 mg in mice at 10 mg/kg peroral dose, days 14-28 administration; assay type: functional; conditions: route oral
How it was run: (§3)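 Nude mice (NCr nu/nu), 18–22 g, 6–8 per group, randomized and implanted with serially passaged tumor fragments in the right axilla on day 0. Dosed by average cage weight. Vehicle was 50 mM sodium lactate buffer, pH 4.0, or a 0.5% methyl cellulose suspension for one compound. Cisplatin was given in saline. T − C is the difference in days for treated and control tumors to reach 750 mg.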

Mus musculus [4] = test: Net reduction in tumor burden between first and last treatments in PDGF-transfected fibroblast cells in mice at 9.5 mg/kg peroral dose, days 1-15 administration; conditions: route oral
C6 glioma = test: Difference in days for treated (T) and control (C) C6 glioma tumors to reach 750 mg in mice at 5 mg/kg peroral dose, days 1-15 administration; conditions: route oral
Mus musculus [5] = test: Weight change of PDGF-transfected fibroblast cells in mice at 15 mg/kg peroral dose, days 1-15 administration; assay type: functional; conditions: route oral
How it was run: (§4)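 Nude mice (NCr nu/nu, 18–22 g, 6–8 per group) were randomized and implanted with serially passaged tumor fragments in the right axilla on day 0. Oral dosing was based on average cage weight, on the days stated, over a dose range from toxic to ineffective. Vehicle was 50 mM sodium lactate buffer, pH 4.0, or 0.5% methyl cellulose suspension. Host weight change is reported as maximum treatment-related loss.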

Mus musculus [6] = test: Difference in days for treated (T) and control (C) PDGF-transfected fibroblast tumors to reach 750 mg in mice at 9.5 mg/kg peroral dose, days 1-15 administration; conditions: route oral
HT-29 [7] = test: Weight change of HT-29 tumor cells in mice at 10.2 mg/kg peroral dose, days 15-29 administration; assay type: functional; conditions: route oral; how it was run: as §1
C6 [8] = test: C6 cell growth in soft agar with continuous treatment; assay type: functional, cell-based, Rattus norvegicus; conditions: Rattus norvegicus, C6
How it was run: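 C6 rat glioma cells (F10 Ham's with 15% horse serum, 2.5% fetal calf serum) exposed 3 days to a concentration series, then plated in soft agar with compound still present at the same concentration; colonies stained and counted after two weeks. IC50; mean of two experiments, each in duplicate.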

A-431 [9] = test: Net reduction in tumor burden between first and last treatments in A431 cell tumors in mice at 20 mg/kg peroral dose, days 7-21 administration; assay type: functional; conditions: route oral; how it was run: as §2
Mus musculus [10] = test: Net reduction in tumor burden between first and last treatments of PDGF-transfected fibroblast cells in mice at 15 mg/kg peroral dose, days 1-15 administration; assay type: functional; conditions: route oral; how it was run: as §2
NIH3T3 [11] = test: Growth of NIH3T3 cell colonies in soft agar with continuous treatment; assay type: functional, cell-based; conditions: Mus musculus
How it was run: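 Soft agar cloning used PDGF-B-transfected NIH3T3 (NIH3T3/PDGF) cells. Cells were exposed 3 days to a concentration series, then plated in soft agar with the matching compound concentration kept present. Colonies were stained and counted after two weeks. IC50; mean of two experiments, each in duplicate.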

MCF7 [12] = test: Difference in days for treated (T) and control (C) MCF-7 cell tumors to reach 750 mg in mice at 12 mg/kg peroral dose, days 1-15 administration; assay type: functional; conditions: route oral; how it was run: as §3
SK-OV-3 [13] = test: Difference in days for treated (T) and control (C) SK-OV-3 cell tumors to reach 750 mg in mice at 20.3 mg/kg peroral dose, days 20-34 administration; assay type: functional; conditions: route oral; how it was run: as §3
C6 [14] = test: Net reduction in tumor burden between first and last treatments of C6 glioma cell tumors in mice at 5 mg/kg peroral dose, days 1-15 administration; assay type: functional; conditions: route oral; how it was run: as §2
C6 [15] = test: Difference in days for treated (T) and control (C) C6 glioma cell tumors to reach 750 mg in mice at 10 mg/kg peroral dose, days 1-15 administration; assay type: functional; conditions: route oral; how it was run: as §3
NIH3T3/PDGF = test: Weight change of NIH3T3/PDGF cell tumors in mice at 9.5 mg/kg peroral dose, days 1-15 administration; conditions: route oral
HT-29 [16] = test: Net reduction in tumor burden between first and last treatments of HT-29 cell tumors in mice at 10.2 mg/kg peroral dose, days 15-29 administration; assay type: functional; conditions: route oral; how it was run: as §2
SK-OV-3 [17] = test: Weight change of SK-OV-3 cell tumors in mice at 20.3 mg/kg peroral dose, days 20-34 administration; assay type: functional; conditions: route oral; how it was run: as §4
A-431 [18] = test: Difference in days for treated (T) and control (C) A431 cell tumors to reach 750 mg in mice at 20 mg/kg peroral dose, days 7-21 administration; assay type: functional; conditions: route oral; how it was run: as §3
COLO 205 [19] = test: Net reduction in tumor burden between first and last treatments of COLO 205 cell tumors in mice at 10 mg/kg peroral dose, days 14-28 administration; assay type: functional; conditions: route oral; how it was run: as §2
NIH3T3 [20] = test: Growth of NIH3T3 cell colonies in soft agar with discontinued treatment; assay type: functional, cell-based; conditions: Mus musculus
How it was run: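 PDGF-B-transfected NIH3T3 (NIH3T3/PDGF) cells exposed 3 days to a concentration series, washed free of inhibitor, plated in drug-free soft agar; colonies stained and counted after two weeks. IC50; mean of two experiments, each in duplicate.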

C6 [21] = test: Weight change of C6 glioma tumor cells in mice at 5 mg/kg peroral dose, days 1-15 administration; assay type: functional, Mus musculus; conditions: route oral; how it was run: as §1
A-431 [22] = test: Weight change of A431 cell tumor in mice at 20 mg/kg peroral dose, days 7-21 administration; assay type: functional; conditions: route oral; how it was run: as §1
Mus musculus [23] = test: Difference in days for treated (T) and control (C) PDGF-transfected fibroblast tumors to reach 750 mg in mice at 15 mg/kg peroral dose, days 1-15 administration; assay type: functional; conditions: route oral; how it was run: as §3
C6 [24] = test: Weight change of C6 glioma cell tumor in mice at 10 mg/kg peroral dose, days 1-15 administration; assay type: functional, organism-based; parameters: dose 10 mg/kg; how it was run: as §1
HT-29 [25] = test: Difference in days for treated (T) and control (C) HT-29 cell tumors to reach 750 mg in mice at 10.2 mg/kg peroral dose, days 15-29 administration; assay type: functional; conditions: route oral; how it was run: as §3
SK-OV-3 [26] = test: Net reduction in tumor burden between first and last treatments of SK-OV-3 cell tumors in mice at 20.3 mg/kg peroral dose, days 20-34 administration; assay type: functional; conditions: route oral; how it was run: as §2
MCF7 [27] = test: Net reduction in tumor burden between first and last treatments of MCF-7 cell tumors in mice at 12 mg/kg peroral dose, days 1-15 administration; assay type: functional; conditions: route oral; how it was run: as §2
COLO 205 [28] = test: Weight change of COLO 205 tumor cells in mice at 10 mg/kg peroral dose, days 14-28 administration; assay type: functional; conditions: route oral; how it was run: as §1
C6 [29] = test: Inhibition of C6 cell proliferation in sulforhodamine B assay; assay type: functional, cell-based, Rattus norvegicus; conditions: Rattus norvegicus, C6
How it was run: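 C6 rat glioma cells (F10 Ham's, 15% horse serum, 2.5% fetal calf serum) seeded and allowed 24 h to attach, then given serial 2-fold compound dilutions; 4 d at 37 °C, 5% CO2; growth read by sulforhodamine B staining. IC50; mean of two experiments, each in triplicate.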

Q: `CCN(CC)CCOc1ccc(Nc2ncc3cc(-c4c(Cl)cccc4Cl)c(=O)n(C)c3n2)cc1` [PD-0166285] was tested. Which Weight change (MCF7 [1]) did it give?
A: Weight gain

Q: And the Net cell kill (C6 [2])?
A: -1 log10

Q: And the T-C (COLO 205 [3])?
A: 0.6 days

Q: And the Net cell kill (Mus musculus [4])?
A: -1.6 log10

Q: What about the T-C (C6 glioma) of the same compound?
A: 0.3 days

Q: And the Weight change (Mus musculus [5])?
A: -0.4 g

Q: And the T-C (Mus musculus [6])?
A: 3.3 days

Q: What about the Weight change (HT-29 [7]) of the same compound?
A: 0 g

Q: And the IC50 (C6 [8])?
A: 120 nM

Q: And the Net cell kill (A-431 [9])?
A: -0.5 log10

Q: What about the Net cell kill (Mus musculus [10]) of the same compound?
A: -1.8 log10

Q: What about the IC50 (NIH3T3 [11]) of the same compound?
A: 1.1 nM

Q: And the T-C (MCF7 [12])?
A: 1.1 days

Q: And the T-C (SK-OV-3 [13])?
A: 10.6 days

Q: What about the Net cell kill (C6 [14]) of the same compound?
A: -0.8 log10

Q: What about the T-C (C6 [15]) of the same compound?
A: 0.4 days

Q: And the Weight change (NIH3T3/PDGF)?
A: -4.1 g

Q: What about the Net cell kill (HT-29 [16]) of the same compound?
A: -0.2 log10

Q: And the Weight change (SK-OV-3 [17])?
A: -4 g

Q: And the T-C (A-431 [18])?
A: 3.7 days

Q: And the Net cell kill (COLO 205 [19])?
A: -0.7 log10

Q: What about the IC50 (NIH3T3 [20]) of the same compound?
A: 10 nM

Q: What about the Weight change (C6 [21]) of the same compound?
A: -0.1 g

Q: What about the Weight change (A-431 [22]) of the same compound?
A: -3.1 g

Q: What about the T-C (Mus musculus [23]) of the same compound?
A: 2.2 days

Q: And the Weight change (C6 [24])?
A: Weight gain

Q: What about the T-C (HT-29 [25]) of the same compound?
A: 9.6 days

Q: And the Net cell kill (SK-OV-3 [26])?
A: -0.1 log10

Q: What about the Net cell kill (MCF7 [27]) of the same compound?
A: -0.6 log10

Q: And the Weight change (COLO 205 [28])?
A: -4 g

Q: What about the IC50 (C6 [29]) of the same compound?
A: 340 nM
